According to ChEMBL document CHEMBL2439982, “Synthesis and study of antiproliferative, antitopoisomerase II, DNA-intercalating and DNA-damaging activities of arylnaphthalimides” (Bioorg Med Chem, 2013):
The source made the active and inactive calls. The rule behind the calls is not given here.

What was measured:
[1] = molecular target: DNA topoisomerase 2-alpha (Homo sapiens) (UniProt P11388); experiment: Inhibition of human DNA topoisomerase 2alpha-mediated DNA cleavage assessed as decrease in relaxation of supercoiled pRYG plasmid at 60 uM after 30 mins by agarose gel electrophoresis
Summary of the method: (§1)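 Human Topo IIα, 1–2 units, with 250 ng supercoiled pRYG and 1 mM ATP in 5 mM Tris-HCl pH 7.5, 12.5 mM NaCl, 1 mM MgCl2, 0.5 mM DTT, 10 µg/mL albumin. Compound added in DMSO, 1% final. Incubated 37 °C for 30 min, stopped with SDS/EDTA, proteinase K digestion. 1% agarose in TBE without ethidium bromide, stained afterwards. Inhibition scored at 100, 60 and 30 µM.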

[2] = test system: HEL; experiment: Antiproliferative activity against human HEL cells after 48 hrs by MTT assay; format: functional, cell-based
Summary of the method: (§2)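 Cells seeded at 10,000 per well; compound or vehicle (0.1% DMSO final) added 24 h after plating and left 48 h. MTT added at 0.5 mg/mL final for 3 h at 37 °C, formazan dissolved in SDS–HCl (20% SDS, 0.02 M HCl), absorbance at 570 nm. IC50 by non-linear regression; mean SD, n = 3.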

[3] = molecular target: DNA topoisomerase 2-alpha (Homo sapiens) (UniProt P11388); experiment: Inhibition of human DNA topoisomerase 2alpha-mediated relaxation of supercoiled pRYG plasmid DNA assessed as formation of linearized DNA at 100 uM after 30 mins by agarose gel electrophoresis relative to vehicle-treated control in presence of ethidium bromide
Summary of the method: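 Cleavage-complex assay set up as the Topo IIα relaxation reaction, but with 10 units of hTopoIIα added 1–3 min before 100 µM compound in 1% DMSO. Etoposide as positive control. Electrophoresis in TAE containing 0.5 µg/mL ethidium bromide to resolve the linearized intermediate.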

[4] = test system: SK-BR-3; experiment: Antiproliferative activity against human SKBR3 cells after 48 hrs by MTT assay; format: functional, cell-based; conditions: SK-BR-3, 48 h; summary of the method: as §2
[5] = test system: Saccharomyces cerevisiae; experiment: Growth inhibition of Saccharomyces cerevisiae FM588 expressing wild type rad52 gene at 1 to 100 uM after 24 hrs by spectrophotometry; format: functional, organism-based
[6] = test system: Saccharomyces cerevisiae; experiment: Growth inhibition of isogenic rad52-deficient Saccharomyces cerevisiae FM588 at 1 to 100 uM after 24 hrs by spectrophotometry; format: functional, organism-based
[7] = molecular target: T1, DNA topoisomerase 1 (Homo sapiens) (UniProt P11387); experiment: Inhibition of DNA topoisomerase 1 (unknown origin)-mediated relaxation of supercoiled pBSKS plasmid DNA assessed as formation of nicked form of DNA at 1 00 uM after 30 mins by agarose gel electrophoresis in presence of ethidium bromide
T1 sequence (whole entry): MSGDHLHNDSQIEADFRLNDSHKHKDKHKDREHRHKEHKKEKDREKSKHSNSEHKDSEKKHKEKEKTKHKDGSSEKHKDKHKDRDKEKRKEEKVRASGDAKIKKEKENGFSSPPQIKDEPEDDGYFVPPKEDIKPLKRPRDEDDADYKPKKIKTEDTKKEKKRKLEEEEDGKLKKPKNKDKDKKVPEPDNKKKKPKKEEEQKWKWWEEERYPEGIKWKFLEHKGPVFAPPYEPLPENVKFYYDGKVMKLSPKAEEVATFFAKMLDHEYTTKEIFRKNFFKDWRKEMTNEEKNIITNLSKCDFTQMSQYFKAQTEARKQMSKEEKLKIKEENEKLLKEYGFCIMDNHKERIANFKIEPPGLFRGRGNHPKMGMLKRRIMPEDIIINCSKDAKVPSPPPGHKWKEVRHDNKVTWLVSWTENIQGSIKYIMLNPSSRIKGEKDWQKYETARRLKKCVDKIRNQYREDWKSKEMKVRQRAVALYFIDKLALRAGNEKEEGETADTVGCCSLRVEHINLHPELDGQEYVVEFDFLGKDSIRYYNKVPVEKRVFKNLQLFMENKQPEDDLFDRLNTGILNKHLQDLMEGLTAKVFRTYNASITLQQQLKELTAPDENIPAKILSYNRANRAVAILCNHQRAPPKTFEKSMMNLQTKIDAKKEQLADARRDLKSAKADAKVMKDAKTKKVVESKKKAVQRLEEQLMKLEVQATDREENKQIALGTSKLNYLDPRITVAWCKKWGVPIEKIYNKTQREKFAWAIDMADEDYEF

[8] = molecular target: DNA topoisomerase 2-alpha (Homo sapiens) (UniProt P11388); experiment: Inhibition of human DNA topoisomerase 2alpha-mediated DNA cleavage assessed as decrease in relaxation of supercoiled pRYG plasmid at 100 uM after 30 mins by agarose gel electrophoresis; summary of the method: as §1
[9] = test system: MCF7; experiment: Antiproliferative activity against human MCF7 cells after 48 hrs by MTT assay; format: functional, cell-based; conditions: MCF7, 48 h; summary of the method: as §2
[10] = test system: Saccharomyces cerevisiae; experiment: Cell cycle arrest in Saccharomyces cerevisiae W3749-14C harboring RAD52-YFP assessed as accumulation at G2 Phase at 100 uM after 3 hrs; format: functional, organism-based
Summary of the method: (§3)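 RAD52-YFP yeast (W3749-14C) growing asynchronously treated 3 h at 25 °C with 100 µM compound in 1% DMSO; DMSO and phleomycin 25 µg/mL as controls. Cells micrographed. Mononucleated budded cells with bud over two-thirds mother size scored as G2-arrested. Foci per cell = total YFP foci / total cells.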

[11] = test system: Saccharomyces cerevisiae; experiment: Induction of DNA repair in Saccharomyces cerevisiae W3749-14C harboring Rad52-YFP assessed as increase in Rad52 foci formation at 100 uM after 3 hrs; format: functional, organism-based; summary of the method: as §3
[12] = molecular target: DNA topoisomerase 2-alpha (Homo sapiens) (UniProt P11388); experiment: Inhibition of human DNA topoisomerase 2alpha-mediated DNA cleavage assessed as decrease in relaxation of supercoiled pRYG plasmid at 30 uM after 30 mins by agarose gel electrophoresis; summary of the method: as §1
[13] = molecular target: T1, DNA topoisomerase 1 (Homo sapiens); experiment: Inhibition of DNA topoisomerase 1 (unknown origin)-mediated DNA cleavage assessed as decrease in relaxation of supercoiled pBSKS plasmid at 1 00 uM after 30 mins by agarose gel electrophoresis
[14] = molecular target: T2, Type II restriction enzyme XhoI (Xanthomonas vasicola) (UniProt Q9KVZ7); experiment: Inhibition of Xanthomonas vasicola Xho1 assessed as inhibition of endonucleolytic cleavage of pBSKS plasmid DNA at 100 uM by agarose gel electrophoresis
T2 sequence (whole entry): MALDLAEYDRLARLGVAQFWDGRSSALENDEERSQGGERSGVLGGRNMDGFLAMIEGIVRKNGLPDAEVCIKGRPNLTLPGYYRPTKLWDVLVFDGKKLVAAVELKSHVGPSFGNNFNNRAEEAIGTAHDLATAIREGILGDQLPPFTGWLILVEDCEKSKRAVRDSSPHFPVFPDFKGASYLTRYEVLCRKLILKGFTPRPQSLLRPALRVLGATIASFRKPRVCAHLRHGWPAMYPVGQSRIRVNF
Summary of the method: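 XhoI digestion of pBSKS plasmid, which carries a single XhoI site, run like the Topo I reaction with compounds at 100 µM in 1% DMSO. Actinomycin D as intercalator control. Agarose gel separates supercoiled, nicked intermediate and linear product.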

Sequence of DNA topoisomerase 2-alpha (Homo sapiens) (P11388 whole entry): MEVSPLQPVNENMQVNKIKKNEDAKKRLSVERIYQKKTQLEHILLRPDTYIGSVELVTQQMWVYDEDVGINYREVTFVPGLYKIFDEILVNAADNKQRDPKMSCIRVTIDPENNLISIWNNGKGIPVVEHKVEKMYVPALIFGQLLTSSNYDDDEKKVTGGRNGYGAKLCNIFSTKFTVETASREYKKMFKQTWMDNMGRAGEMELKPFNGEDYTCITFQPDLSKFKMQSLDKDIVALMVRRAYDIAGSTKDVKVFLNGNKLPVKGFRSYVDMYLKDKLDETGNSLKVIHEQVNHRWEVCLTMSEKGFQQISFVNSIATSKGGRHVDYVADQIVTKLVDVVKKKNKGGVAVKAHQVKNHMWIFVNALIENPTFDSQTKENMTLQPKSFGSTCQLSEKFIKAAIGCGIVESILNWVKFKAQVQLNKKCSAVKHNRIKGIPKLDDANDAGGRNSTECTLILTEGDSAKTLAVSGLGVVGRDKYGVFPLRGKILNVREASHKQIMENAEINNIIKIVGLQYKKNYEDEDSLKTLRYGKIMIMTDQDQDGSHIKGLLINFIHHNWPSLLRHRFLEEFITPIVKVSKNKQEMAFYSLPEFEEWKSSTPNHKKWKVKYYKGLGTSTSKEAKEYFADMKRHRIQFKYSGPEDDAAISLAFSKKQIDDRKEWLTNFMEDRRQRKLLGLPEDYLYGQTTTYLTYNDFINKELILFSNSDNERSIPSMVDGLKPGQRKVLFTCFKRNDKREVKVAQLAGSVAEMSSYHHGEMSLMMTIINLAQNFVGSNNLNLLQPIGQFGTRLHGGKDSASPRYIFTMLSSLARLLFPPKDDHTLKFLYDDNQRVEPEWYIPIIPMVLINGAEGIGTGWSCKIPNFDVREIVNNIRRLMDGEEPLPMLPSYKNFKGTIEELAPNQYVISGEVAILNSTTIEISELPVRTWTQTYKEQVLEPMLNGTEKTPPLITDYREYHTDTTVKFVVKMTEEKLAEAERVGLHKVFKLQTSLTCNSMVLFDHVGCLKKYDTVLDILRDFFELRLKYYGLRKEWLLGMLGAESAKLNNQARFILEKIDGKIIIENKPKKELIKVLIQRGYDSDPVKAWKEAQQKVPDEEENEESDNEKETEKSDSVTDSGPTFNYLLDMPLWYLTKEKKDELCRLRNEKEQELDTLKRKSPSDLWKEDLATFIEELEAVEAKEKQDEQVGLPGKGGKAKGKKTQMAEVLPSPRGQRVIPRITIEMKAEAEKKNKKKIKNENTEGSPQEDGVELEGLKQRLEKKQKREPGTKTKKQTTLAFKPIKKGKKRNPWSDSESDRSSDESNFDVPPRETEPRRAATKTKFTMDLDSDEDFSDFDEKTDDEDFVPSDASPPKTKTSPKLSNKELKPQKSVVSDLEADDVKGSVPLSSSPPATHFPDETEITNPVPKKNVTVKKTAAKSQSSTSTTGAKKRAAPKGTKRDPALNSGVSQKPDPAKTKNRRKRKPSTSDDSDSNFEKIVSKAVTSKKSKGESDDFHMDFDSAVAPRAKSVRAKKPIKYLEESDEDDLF

Row | inhibition [1] | inhibition [3] | IC50 [4] | inhibition [7] | inhibition [8] | IC50 [9] | inhibition [12] | inhibition [13] | inhibition [14] | Structure (SMILES) | IC50 [2] | growth inhibition (GI) [5] | growth inhibition (GI) [6] | Activity [10] | Activity [11]
1 |  |  | 1.5 µM | inactive | Active | 7.6 µM |  |  |  | COc1ccc(-c2cc3c4c(cccc4c2)C(=O)N(CCN(C)C)C3=O)cc1 |  |  | Active |  | 
2 |  |  | > 30 µM | inactive | inactive | > 30 µM |  |  |  | COc1ccccc1-c1ccc2c3c(cccc13)C(=O)N(CCN(C)C)C2=O |  |  | inactive |  | 
3 | Active | Active | 1.2 µM |  |  |  |  |  |  | CN(C)CCN1C(=O)c2cccc3cc(-c4cccc(C(F)(F)F)c4)cc(c23)C1=O | 1.6 µM | Active |  | Active | Active
4 |  |  | 11.9 µM | inactive | Active | 25.7 µM |  |  |  | COc1ccccc1-c1cc2c3c(cccc3c1)C(=O)N(CCN(C)C)C2=O |  |  |  |  | 
5 |  | Active | 4.4 µM |  | Active |  |  |  |  | CN(C)CCN1C(=O)c2cccc3cc(-c4cccc(O)c4)cc(c23)C1=O | 7 µM |  | Active |  | 
6 |  | Active | 1.2 µM |  |  |  | Active |  |  | CN(C)CCN1C(=O)c2cccc3cc(-c4cccc([N+](=O)[O-])c4)cc(c23)C1=O | 0.6 µM | Active |  | Active | Active
7 | Active |  | 27.6 µM | inactive |  | > 30 µM |  | Active |  | COc1ccc(-c2ccc3c4c(cccc24)C(=O)N(CCN(C)C)C3=O)cc1 |  |  |  |  | 
8 |  | Active | 0.8 µM |  |  |  | Active |  |  | CN(C)CCN1C(=O)c2cccc3cc(-c4ccccc4)cc(c23)C1=O | 6 µM | Active |  | Active | Active
9 |  |  | 24 µM | inactive | inactive | 24 µM |  |  |  | COc1ccccc1-c1ccc2cccc3c2c1C(=O)N(CCN(C)C)C3=O |  |  |  |  | 
10 |  |  | > 30 µM |  |  | > 30 µM |  |  |  | COc1cccc(-c2ccc3cccc4c3c2C(=O)N(CCN(C)C)C4=O)c1 |  |  |  |  | 
11 | Active | Active | 0.3 µM | inactive |  | 0.5 µM |  | Active | Active | COc1cccc(-c2cc3c4c(cccc4c2)C(=O)N(CCN(C)C)C3=O)c1 | 2.7 µM | Active |  | Active | Active
12 |  |  | > 30 µM | inactive | inactive | > 30 µM |  |  |  | COc1ccc(-c2ccc3cccc4c3c2C(=O)N(CCN(C)C)C4=O)cc1 |  |  | inactive |  | 
13 |  | Active | 14.2 µM |  | inactive |  |  |  |  | CN(C)CCN1C(=O)c2cccc3cc(-c4cccc(N)c4)cc(c23)C1=O | 13.5 µM |  | Active |  | 
14 |  |  | > 30 µM | inactive | Active | > 30 µM |  | Active |  | COc1cccc(-c2ccc3c4c(cccc24)C(=O)N(CCN(C)C)C3=O)c1 |  |  |  |  | 

Row | Structure (SMILES) | inhibition [1] | inhibition [3] | IC50 [4] | inhibition [7] | inhibition [8] | IC50 [9] | inhibition [12] | inhibition [13] | inhibition [14] | IC50 [2] | growth inhibition (GI) [5] | growth inhibition (GI) [6] | Activity [10] | Activity [11]
15 | CN(C)CCN1C(=O)c2cccc3cc(N)cc(c23)C1=O [AMONAFIDE] | Active | Active | 7.4 µM |  |  |  |  |  |  | 3.4 µM | inactive | Active |  | 
